From ChEMBL document CHEMBL1129574, “Synthesis, structure-activity relationships, and pharmacokinetic properties of dihydroorotate dehydrogenase inhibitors: 2-cyano-3-cyclopropyl-3-hydroxy-N-[3'-methyl-4'-(trifluoromethyl)phenyl ] propenamide and related compounds” (J Med Chem, 1996)

Legend:
[1] = test system: Mus musculus; assay: In vivo for its ability to inhibit delayed type hypersensitivity in mouse following 30 mg/kg administration.; format: functional
Procedure, shortened: (§1)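 Male CD-1 mice (25–30 g, n = 8-16) sensitized day 0 by s.c. 1 mg methylated BSA in saline/Freund's complete adjuvant; negative controls saline/FCA. Day 7 challenge: MBSA 0.1 mg into right hind footpad, saline in left. Oral dosing once daily days 4–6 plus twice on day 7 (1 h before, 6 h after challenge). Paw edema read 24 h post-challenge; Student's t-test.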

[2] = t1/2 in mouse plasma after oral dose (30/mg/Kg); format: ADME, organism-based
Procedure, shortened: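 Male CD-1 mice (25–32 g, n=5/time point) gavaged orally 30 mg/kg (10 mL/kg). Blood by exsanguination under ether at 0, 1, 3, 6, 24, 48, 72 h, pooled per time point, heparinized; plasma stored −20 °C. Drug quantified by reversed-phase HPLC (ODS, pH 7 phosphate/acetonitrile 65:35, UV 300 nm) with internal standard and spiked-plasma calibration.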

[3] = target: Dihydroorotate dehydrogenase (quinone), mitochondrial (Mus musculus, UniProt O35435); assay: Inhibitory concentration tested on enzyme dihydroorotate dehydrogenase in mouse
[4] = test system: Rattus norvegicus; assay: Compound was tested in vivo for its ability to inhibit DTH(delayed type hypersensitivity )in rat at a concentration of 3 mg/kg; format: functional
Procedure, shortened: (§2)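 Male CFHB rats (160-180 g, n=7-12) sensitized day 0 by tail-base s.c. FCA (0.4 mg M. tuberculosis in liquid paraffin); controls got incomplete adjuvant. Day 7 challenge: soluble M. tuberculosis extract 0.4 mg into right hind footpad, saline in left. Oral dosing once daily days 4-6 and twice day 7 (1 h before, 6 h after). Edema read at 24 h; Student's t-test.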

[5] = t1/2 in rat plasma after oral dose (10 mg/kg); format: ADME, organism-based
Procedure, shortened: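 Male Wistar CFHB rats (190–220 g, n=3/time point) given 10 mg/kg orally by gavage (10 mL/kg). Cardiac-puncture blood under ether at 0, 1, 3, 6, 24, 48, 72 h, individual heparinized samples; plasma kept at −20 °C. Levels by HPLC (ODS column, 0.1 M pH 7 phosphate 65%/acetonitrile 35%, UV 300 nm), internal standard, peak-area calibration from spiked blank plasma.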

[6] = target: Dihydroorotate dehydrogenase (quinone), mitochondrial (Rattus norvegicus, UniProt Q63707); assay: Inhibitory concentration tested against enzyme dihydroorotate dehydrogenase in rat
[7] = test system: Mus musculus; assay: In vivo ability to inhibit delayed type hypersensitivity in mouse at a concentration of 100 mg/kg; format: functional; procedure, shortened: as §1
[8] = test system: Rattus norvegicus; assay: Compound was tested in vivo for its ability to inhibit DTH(delayed type hypersensitivity ) in rat at a concentration of 50 mg/kg; format: functional; procedure, shortened: as §2
[9] = test system: Mus musculus; assay: Compound was tested in vivo for its ability to inhibit DTH(delayed type hypersensitivity ) in mouse at a concentration of 100 mg/kg; format: functional; procedure, shortened: as §1
[10] = test system: Rattus norvegicus; assay: In vivo for its ability to inhibit delayed type hypersensitivity in rat following 10 mg/kg administration.
[11] = test system: Rattus norvegicus; assay: Compound was tested in vivo for its ability to inhibit DTH(delayed type hypersensitivity )in rat at a concentration of 1 mg/kg; format: functional; procedure, shortened: as §2
[12] = test system: Rattus norvegicus; assay: Compound was tested in vivo for its ability to inhibit DTH(delayed type hypersensitivity )in rat at a concentration of 50 mg/kg; format: functional; procedure, shortened: as §2
[13] = test system: Mus musculus; assay: Compound was tested in vivo for its ability to inhibit DTH(delayed type hypersensitivity ) in mouse at a concentration of 30 mg/kg; format: functional; procedure, shortened: as §1
[14] = test system: Rattus norvegicus; assay: Compound was tested in vivo for its ability to inhibit DTH(delayed type hypersensitivity ) in rat at a concentration of 10 mg/kg; format: functional; procedure, shortened: as §2
[15] = test system: Rattus norvegicus; assay: Compound was tested in vivo for its ability to inhibit DTH(delayed type hypersensitivity ) in rat at a concentration of 3 mg/kg; format: functional; procedure, shortened: as §2

Sequence of Dihydroorotate dehydrogenase (quinone), mitochondrial (Rattus norvegicus, UniProt Q63707) (Q63707 whole entry): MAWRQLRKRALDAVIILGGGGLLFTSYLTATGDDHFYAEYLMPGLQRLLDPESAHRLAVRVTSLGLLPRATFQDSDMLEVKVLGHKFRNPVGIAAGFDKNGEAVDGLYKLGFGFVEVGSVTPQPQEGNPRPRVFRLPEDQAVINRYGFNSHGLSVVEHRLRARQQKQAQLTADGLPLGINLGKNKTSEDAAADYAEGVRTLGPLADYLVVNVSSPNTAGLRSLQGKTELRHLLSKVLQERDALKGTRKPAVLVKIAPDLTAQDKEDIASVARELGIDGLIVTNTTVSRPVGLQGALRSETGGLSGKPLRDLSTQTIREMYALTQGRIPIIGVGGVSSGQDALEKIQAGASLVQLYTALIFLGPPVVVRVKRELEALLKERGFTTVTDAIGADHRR
Sequence of Dihydroorotate dehydrogenase (quinone), mitochondrial (Mus musculus, UniProt O35435) (O35435 whole entry): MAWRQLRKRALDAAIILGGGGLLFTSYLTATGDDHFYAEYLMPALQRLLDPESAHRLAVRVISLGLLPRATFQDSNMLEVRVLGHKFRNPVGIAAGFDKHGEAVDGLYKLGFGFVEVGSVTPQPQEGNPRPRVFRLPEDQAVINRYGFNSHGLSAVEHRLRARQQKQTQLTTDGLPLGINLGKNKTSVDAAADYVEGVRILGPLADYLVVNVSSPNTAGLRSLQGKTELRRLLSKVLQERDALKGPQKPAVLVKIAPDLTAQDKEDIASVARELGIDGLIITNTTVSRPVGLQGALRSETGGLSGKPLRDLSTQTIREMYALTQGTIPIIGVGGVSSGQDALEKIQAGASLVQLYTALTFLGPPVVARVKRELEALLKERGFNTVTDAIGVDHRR

Row | SMILES | half-life [2] | IC50 [3] | half-life [5] | IC50 [6] | inhibition in vivo at 50 mg/kg [8] | inhibition in vivo at 100 mg/kg [9] | further results
1 | Cc1cc(NC(=O)/C(C#N)=C(\O)C2CC2)ccc1OC(F)(F)F | 14 h | 178 nM | 4 h | 18 nM | – | – | inhibition in vivo at 30 mg/kg [1]: 61%; inhibition in vivo at 3 mg/kg [4]: 46%
2 | N#C/C(C(=O)Nc1ccc(C(F)(F)F)cn1)=C(/O)C1CC1 | 5 h | 158 nM | 7 h | 17 nM | – | – | inhibition in vivo at 100 mg/kg [7]: 67%; inhibition in vivo at 3 mg/kg [4]: 40%
3 | C[S+]([O-])c1ccc(NC(=O)/C(C#N)=C(\O)C2CC2)cc1 (stereo not given) | – | 22400 nM | – | 832 nM | 71% | 1% | –
4 | C/C=C/C(O)=C(\C#N)C(=O)Nc1ccc(C(F)(F)F)cc1 | – | 4270 nM | – | 1410 nM | 16% | 54% | –
5 | Cc1cc(NC(=O)/C(C#N)=C(\O)C2CC2)ccc1C(F)(F)C(F)(F)F | 11 h | 282 nM | 10 h | 11 nM | – | – | inhibition in vivo at 30 mg/kg [1]: 65%; inhibition in vivo at 3 mg/kg [4]: 70%
6 | C=C(C)/C(O)=C(\C#N)C(=O)Nc1ccc(C(F)(F)F)cc1 | 13 h | 195 nM | 7 h | 251 nM | 78% | 54% | –
7 | N#CCc1ccc(NC(=O)/C(C#N)=C(\O)C2CC2)cc1 | – | 37200 nM | – | 4570 nM | 3% | 36% | –
8 | N#C/C(C(=O)Nc1ccc(Oc2ccc(Cl)cc2)cc1)=C(/O)C1CC1 | 21 h | 832 nM | 39 h | 1510 nM | – | – | inhibition in vivo at 30 mg/kg [1]: 63%; inhibition in vivo at 10 mg/kg [10]: 31%
9 | C=C/C(O)=C(\C#N)C(=O)Nc1ccc(C(F)(F)F)cc1 | – | – | – | 23 nM | 74% | – | inhibition in vivo at 100 mg/kg [7]: 7%
10 | Cc1cc(NC(=O)/C(C#N)=C(\O)C2CC2)ccc1SC(F)(F)F | 10 h | 178 nM | 13 h | 11 nM | – | – | inhibition in vivo at 30 mg/kg [1]: 55%; inhibition in vivo at 1 mg/kg [11]: 68%
11 | N#C/C(C(=O)Nc1ccc(CCc2ccccc2)cc1)=C(/O)C1CC1 | – | – | – | 138 nM | – | – | inhibition in vivo at 100 mg/kg [7]: 5%; inhibition in vivo at 50 mg/kg [12]: 51%
12 | CS(=O)(=O)c1ccc(NC(=O)/C(C#N)=C(\O)C2CC2)cc1 | – | 15100 nM | – | – | 50% | 36% | –
13 | N#C/C(C(=O)Nc1ccccc1Cl)=C(/O)C1CC1 | – | 16600 nM | – | 13300 nM | -12% | 43% | –
14 | N#C/C(C(=O)Nc1cccc(C(F)(F)F)c1)=C(/O)C1CC1 | – | 525 nM | – | 479 nM | 49% | – | inhibition in vivo at 30 mg/kg [13]: 41%
15 | CCc1cc(NC(=O)/C(C#N)=C(\O)C2CC2)ccc1C(F)(F)F | 6 h | 71 nM | 6 h | 40 nM | – | – | inhibition in vivo at 30 mg/kg [1]: 61%; inhibition in vivo at 10 mg/kg [10]: 74%
16 | N#C/C(C(=O)Nc1ccccc1C(F)(F)F)=C(/O)C1CC1 | – | > 100000 nM | – | > 100000 nM | -4% | -10% | –
17 | N#C/C(C(=O)Nc1ccc(C#N)cc1)=C(/O)C1CC1 | 6 h | 42 nM | 5 h | 53 nM | – | – | inhibition in vivo at 10 mg/kg [14]: 47%; inhibition in vivo at 30 mg/kg [13]: 73%
18 | Cc1cc(NC(=O)/C(C#N)=C(\O)C2CC2)ccc1C(F)(F)F | 8 h | 55 nM | 4 h | 14 nM | – | – | inhibition in vivo at 30 mg/kg [1]: 81%; inhibition in vivo at 10 mg/kg [10]: 59%
19 | CSc1ccc(NC(=O)/C(C#N)=C(\O)C2CC2)cc1 | < 2 h | 445 nM | < 1 h | 13 nM | 60% | 46% | –
20 | N#C/C(C(=O)Nc1ccc(Br)cc1)=C(/O)C1CC1 | 33 h | 36 nM | 20 h | 79 nM | – | – | inhibition in vivo at 10 mg/kg [14]: 58%; inhibition in vivo at 30 mg/kg [13]: 64%
21 | N#C/C(C(=O)Nc1ccc([S+]([O-])C(F)(F)F)cc1)=C(/O)C1CC1 (stereo not given) | 3 h | 417 nM | 3 h | 16 nM | – | – | inhibition in vivo at 3 mg/kg [15]: 75%; inhibition in vivo at 30 mg/kg [13]: 25%
22 | N#C/C(C(=O)Nc1ccc(Cl)cc1)=C(/O)C1CC1 | 21 h | 36 nM | 22 h | – | – | – | inhibition in vivo at 3 mg/kg [15]: 74%
23 | N#C/C(C(=O)Nc1ccccc1)=C(/O)C1CC1 | – | 1580 nM | – | 2000 nM | 43% | – | inhibition in vivo at 30 mg/kg [13]: 25%
24 | Cc1ccc(NC(=O)/C(C#N)=C(\O)C2CC2)cc1 | – | 288 nM | – | 234 nM | 28% | 47% | –
25 | N#C/C(C(=O)Nc1cccc(Cl)c1)=C(/O)C1CC1 | 2 h | 3000 nM | 3 h | 343 nM | 25% | 55% | –
26 | C=CC/C(O)=C(\C#N)C(=O)Nc1ccc(C(F)(F)F)cc1 | 23 h | 63 nM | 4 h | 107 nM | 79% | – | inhibition in vivo at 30 mg/kg [13]: 75%
27 | N#C/C(C(=O)Nc1ccc(S(=O)(=O)C(F)(F)F)cc1)=C(/O)C1CC1 | 14 h | 89 nM | 14 h | 3 nM | – | – | inhibition in vivo at 3 mg/kg [15]: 66%; inhibition in vivo at 30 mg/kg [13]: 43%
28 | N#C/C(C(=O)Nc1ccc(C(F)(F)F)cc1)=C(/O)C1CC1 | 28 h | 47 nM | 8 h | 21 nM | – | – | inhibition in vivo at 30 mg/kg [1]: 85%; inhibition in vivo at 10 mg/kg [10]: 53%
29 | C#C/C(O)=C(\C#N)C(=O)Nc1ccc(C(F)(F)F)cc1 | – | 2090 nM | – | 500 nM | 4% | 45% | –
